Assays:
[1] = test system: HEK293T cells; assay: Cytotoxicity screening of AHAMCs, trypan blue exclusion assay; assay type: cell-based, Human; settings: 25 mM, 24 h
Summary of the method: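 HEK293T cells were grown in DMEM with 10% FBS, 1mM pyruvate and antibiotics/antifungal at 37 °C and 5% CO2. Cells were seeded at 1 × 10^6 per well, grown 24 h, then given fresh medium. Test compound (100 mM DMSO stock, diluted in DMSO then dH2O) was added at 25 mM for 24 h. Cells were trypsinised (0.5%) and live/dead cells counted by trypan blue on a Bürker hemocytometer under bright field.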

[2] = test system: HEK293T cells; assay: Dose-dependent response; assay type: cell-based, Human; settings: 24 h; for cytotoxicity at higher concentrations: 50 and 100 mM; for IC50: cell death, trypan blue, 6.25-100 mM
Summary of the method: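 HEK293T cells were seeded at 1 × 10^6 per well and grown 24 h. Medium was replaced with medium holding test compound at 6.25, 12.5, 25, 50 or 100 mM for 24 h. Read-out was trypan blue exclusion, with % cell death = dead/total cells × 100. IC50 was taken from a fitted concentration–effect curve. Three technical and biological repeats were done.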

[3] = test system: HEK293T cells; assay: Differentiation of apoptosis and necrosis by PI staining; assay type: cell-based, Human; settings: for cell death compared to the other compounds: IC50, 24 and 48 h
Summary of the method: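 HEK293T cells (1 × 10^6 per well) were grown 24 h, then resuspended in medium with test compound at one fixed concentration for 24 or 48 h. Cells were washed three times in DPBS, trypsinised, washed again, and stained 5 min with 1 mg/mL PI in 2× SSC. Nuclei were imaged by confocal microscopy (ex 535, em 617 nm) and scored as apoptotic or necrotic. About 100 cells were counted per sample, with three technical and biological repeats.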

[4] = test system: HEK293T cells; assay: Externalized phosphatidylserine, Annexin-V staining; assay type: cell-based, Human
Summary of the method: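 HEK293T cells were exposed to test compound for 24 or 48 h, trypsinised, washed three times in DPBS and resuspended in annexin-binding buffer. Alexa Fluor 350 Annexin-V conjugate was added for 15 min at 37 °C, and cells were washed in binding buffer. Imaging was by confocal microscopy (ex 346, em 442 nm). About 100 cells were analysed per sample, with three technical and biological repeats.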

[5] = test system: 1321N1 cells; assay: Cytotoxicity in glioma cells, trypan blue assay; assay type: cell-based, Human; settings: 1321N1, 100 µM, 24 h
Summary of the method: (§1)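 U-87 MG cells were grown in MEM with L-glutamine, and 1321N1 cells in DMEM with L-glutamine plus 2 mM sodium pyruvate. Both media had 10% FBS, penicillin/streptomycin and amphotericin B, at 37 °C and 5% CO2. Cells were seeded at 1 × 10^5 per well, grown 48 h, then exposed 24 h to 100 µM test compound, 0.1% DMSO or 100 µM temozolomide. Cells were trypsinised and scored by trypan blue. Biological and technical repeats were run.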

[6] = test system: U-87 MG cells; assay: Cytotoxicity in glioma cells, trypan blue assay; assay type: cell-based, Human; settings: 100 µM, 24 h
Summary of the method: as §1

[7] = test system: Syrian Hamster Embryo (SHE) cells; settings: 60 µM ref Hahnel et al., 1999; cited from earlier work

Molecule: 2-(2-(2,4-dioxopentan-3-ylidene)hydrazinyl)phenylarsonic acid [Compound 12]
- cytotoxicity [1]: ≤ 30%

Molecule: 2-(2-(2-hydroxy-4-nitrophenyl)hydrazono)-2H-indene-1,3-dione [Compound 2]
- cytotoxicity [1]: ≤ 30%

Molecule: 4-hydroxy-5-(2-(2,4,6-trioxo-tetrahydro-pyrimidin-5(6H) ylidene)hydrazinyl)benzene-1,3-disulfonic acid [Compound 6]
- cytotoxicity [1]: 36%
- cytotoxicity at higher concentrations [2]: did not elicit significant cytotoxicity
- IC50 [2]: 77.08 ± 0.5 mM
- cell death compared to the other compounds [3]: less cell death

Molecule: 5-(2-(2,4-dioxopentan-3-ylidene)hydrazinyl)-2,3-dihydrophthalazine-1,4-dione [Compound 13]
- cytotoxicity [1]: ≤ 30%

Molecule: 5-(2-(2-hydroxy-4-nitrophenyl)hydrazono)pyrimidine-2,4,6(1H,3H,5H)-trione [Compound 7]
- cytotoxicity [1]: ≤ 30%

Molecule: 5-(2-(2-hydroxyphenyl) hydrazono)pyrimidine-2,4,6(1H,3H,5H)-trione [Compound 5]
- cytotoxicity [1]: 46%
- cell death [2]: ~80%
- IC50 [2]: 50.9 ± 2.5 mM
- apoptosis ([3]; IC50 of compound, 24 h): about 40%
- necrosis ([3]; IC50 of compound, 24 h): about 20%
- apoptosis ([3]; IC50 of compound, 48 h): ≈ 60%
- cell death ([3]; IC50 of compound, 48 h): ~80%
- necrosis ([3]; IC50 of compound, 48 h): about 20%
- apoptotic effect (Annexin-V) ([4]; 24 h and 48 h): more apoptotic effect compared to the other compounds
- higher inhibitory effect compared to temozolomide [5]: 10%
- mortality [5]: 20%
- lower inhibitory effect compared to temozolomide [6]: 10%
- mortality [6]: 10%

Molecule: 5-(2-(4,4-dimethyl-2,6-dioxocyclohexylidene)hydrazinyl)-4-hydroxybenzene-1,3-disulfonic acid [Compound 9]
- cytotoxicity [1]: 42%
- cytotoxicity at higher concentrations [2]: did not elicit significant cytotoxicity
- cell death compared to the other compounds [3]: less cell death

Molecule: 5-chloro-2-hydroxy-3-(2-(2,4,6-trioxo-tetrahydropyrimidin-5(6H)-ylidene)hydrazinyl)benzenesulfonic acid [Compound 4]
- cytotoxicity [1]: ≤ 30%

Molecule: 5-chloro-3-(2-(4,4-dimethyl-2,6-dioxocyclohexylidene)hydrazinyl)-2-hydroxybenzenesulfonic acid [Compound 8]
- cytotoxicity [1]: 45%
- cell death [2]: ~80%
- IC50 [2]: 75.5 ± 2.3 mM
- apoptosis/necrosis response compared with compound 5 ([3]; IC50, 48 h): lower response
- level of apoptosis (Annexin-V) ([4]; 48 h): lower level of apoptosis

Molecule: C[C@@H]1Cc2c(Cl)cc(C(=O)N[C@@H](Cc3ccccc3)C(=O)O)c(O)c2C(=O)O1 [Ochratoxin A]
- intracellular calcium increase compared to untreated cells [7]: 45%

Molecule: (E)-3-(2-(1-ethoxy-1,3-dioxobutan-2-ylidene)hydrazinyl)-2-hydroxy-5-nitrobenzenesulfonic acid [Compound 1]
- cytotoxicity [1]: ≤ 30%

Molecule: (Z)-5-chloro-2-hydroxy-3-(2-(4,4,4-trifluoro-1,3-dioxo-1-(thiophen-2-yl)butan-2-ylidene)hydrazinyl)benzenesulfonic acid [Compound 3]
- cytotoxicity [1]: ≤ 30%

Source: article PMC5856940 (Saudi Pharmaceutical Journal : SPJ, 2018)
